Structures are written as SMILES.

The subject of assay [1] is Murid betaherpesvirus 1. Kind of assay: Antiviral activity against MCMV infected in BALB/c mouse assessed as decrease in virus-induced mortality at 50 mg/kg, po qd for 5 days administered 24 hrs after viral infection (reference value: 67%). The format is functional. Set-up: scale not given: the % may be the effect or the level left. The procedure, abridged: (§1)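 Female BALB/c mice (3 weeks, 15/group) were inoculated ip with MCMV Smith at about LD90. Oral dosing of 0.2 mL in 0.4% CMC ran once daily for 5 days, starting 24 or 48 h post-inoculation. Mice were observed daily for 21 days. Mortality was compared with CMC placebo by Fisher's exact test.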

Assay [2] relates to Murid betaherpesvirus 1. Kind of assay: Antiviral activity against MCMV infected in BALB/c mouse assessed as decrease in virus-induced mortality at 16.7 mg/kg, po qd for 5 days administered 24 hrs after viral infection (reference value: 67%). Format: functional. Set-up: scale not given: the % may be the effect or the level left. Summed up: as §1
The subject of assay [3] is Murid betaherpesvirus 1. Kind of assay: Antiviral activity against MCMV infected in BALB/c mouse assessed as decrease in virus-induced mortality at 5.6 mg/kg, po qd for 5 days administered 24 hrs after viral infection (reference value: 67%). The format is functional. On the set-up: scale not given: the % may be the effect or the level left. The procedure, abridged: as §1

Assay [4] concerns Murid betaherpesvirus 1. In words: Antiviral activity against MCMV infected in BALB/c mouse assessed as decrease in virus-induced mortality at 50 mg/kg, po qd for 5 days administered 48 hrs after viral infection (reference value: 100%). Format: functional. On the set-up: scale not given: the % may be the effect or the level left. The procedure, abridged: as §1
Assay [5] relates to Murid betaherpesvirus 1. Kind of assay: Antiviral activity against MCMV infected in BALB/c mouse assessed as decrease in virus-induced mortality at 16.7 mg/kg, po qd for 5 days administered 48 hrs after viral infection (reference value: 100%). Set-up: scale not given: the % may be the effect or the level left. The format is functional. Summed up: as §1
The test system of assay [6] is Murid betaherpesvirus 1. Kind of assay: Antiviral activity against MCMV infected in BALB/c mouse assessed as decrease in virus-induced mortality at 5.6 mg/kg, po qd for 5 days administered 48 hrs after viral infection (reference value: 100%). The format is functional. Set-up: scale not given: the % may be the effect or the level left. Summed up: as §1
In assay [7] the test system is Murid betaherpesvirus 1. In words: Antiviral activity against MCMV infected in BALB/c mouse assessed as decrease in virus-induced mean day of death at 50 mg/kg, po qd for 5 days administered 24 hrs after viral infection (reference value: 4.9 +/- 0.7 days). Format: functional.
Assay [8] deals with Murid betaherpesvirus 1. Kind of assay: Antiviral activity against MCMV infected in BALB/c mouse assessed as decrease in virus-induced mean day of death at 16.7 mg/kg, po qd for 5 days administered 24 hrs after viral infection (reference value: 4.9 +/- 0.7 days). The format is functional.
Assay [9] has as its system Murid betaherpesvirus 1. Kind of assay: Antiviral activity against MCMV infected in BALB/c mouse assessed as decrease in virus-induced mean day of death at 5.6 mg/kg, po qd for 5 days administered 24 hrs after viral infection (reference value: 4.9 +/- 0.7 days). The format is functional.
Assay [10] has as its system Murid betaherpesvirus 1. In words: Antiviral activity against MCMV infected in BALB/c mouse assessed as decrease in virus-induced mean day of death at 50 mg/kg, po qd for 5 days administered 48 hrs after viral infection (reference value: 5.1 +/- 0.9 days). Format: functional.
For assay [11], the system named is Murid betaherpesvirus 1. In words: Antiviral activity against MCMV infected in BALB/c mouse assessed as decrease in virus-induced mean day of death at 16.7 mg/kg, po qd for 5 days administered 48 hrs after viral infection (reference value: 5.1 +/- 0.9 days). Format: functional.
Assay [12] has as its system Murid betaherpesvirus 1. In words: Antiviral activity against MCMV infected in BALB/c mouse assessed as decrease in virus-induced mean day of death at 5.6 mg/kg, po qd for 5 days administered 48 hrs after viral infection (reference value: 5.1 +/- 0.9 days). Format: functional.
Assay [13] deals with Human betaherpesvirus 5. In words: Antiviral activity against HCMV Toledo infected in human thymus/liver tissue xenografted in SCID mouse assessed as mean log10 genome equivalents/animal at 20 mg/kg, po qd for 14 days by RT-PCR analysis (reference value: 3.50 +/- 0.878). The format is functional, strain Toledo.
In assay [14] the test system is Human betaherpesvirus 5. Kind of assay: Antiviral activity against HCMV Toledo infected in human thymus/liver tissue xenografted in SCID mouse assessed as mean log10 genome equivalents/animal at 20 mg/kg, po qd for 21 days by RT-PCR analysis (reference value: 3.82 +/- 1.24). The format is functional, strain Toledo.
For assay [15], the system named is Human betaherpesvirus 5. Kind of assay: Antiviral activity against HCMV Toledo infected in human thymus/liver tissue xenografted in SCID mouse assessed as mean log10 genome equivalents/animal at 20 mg/kg, po qd for 28 days by RT-PCR analysis (reference value: 3.73 +/- 0.784). Format: functional, strain Toledo.
Assay [16] has as its system Human betaherpesvirus 5. Kind of assay: Antiviral activity against HCMV Toledo infected in human thymus/liver tissue xenografted in SCID mouse assessed as mean log10 genome equivalents/animal at 20 mg/kg, po qd for 28 days measured on day 35 by RT-PCR analysis (reference value: 3.28 +/- 1.422). The format is functional, strain Toledo.
Assay [17] concerns Human betaherpesvirus 5. In words: Antiviral activity against HCMV Toledo infected in human thymus/liver tissue xenografted in SCID mouse assessed as decrease in viral infection at 20 mg/kg, po qd for 14 days by RT-PCR analysis (reference value: 92%). The format is functional, strain Toledo. On the set-up: scale not given: the % may be the effect or the level left.
Assay [18] concerns Human betaherpesvirus 5. Kind of assay: Antiviral activity against HCMV Toledo infected in human thymus/liver tissue xenografted in SCID mouse assessed as decrease in viral infection at 20 mg/kg, po qd for 21 days by RT-PCR analysis (reference value: 92%). The format is functional, strain Toledo. Set-up: scale not given: the % may be the effect or the level left.
In assay [19] the test system is Human betaherpesvirus 5. In words: Antiviral activity against HCMV Toledo infected in human thymus/liver tissue xenografted in SCID mouse assessed as decrease in viral infection at 20 mg/kg, po qd for 28 days by RT-PCR analysis (reference value: 92%). Format: functional, strain Toledo. On the set-up: scale not given: the % may be the effect or the level left.
For assay [20], the system named is Human betaherpesvirus 5. Kind of assay: Antiviral activity against HCMV Toledo infected in human thymus/liver tissue xenografted in SCID mouse assessed as decrease in viral infection at 20 mg/kg, po qd for 28 days measured on day 35 by RT-PCR analysis (reference value: 67%). Format: functional, strain Toledo. Set-up: scale not given: the % may be the effect or the level left.

The test system of assay [21] is Murid betaherpesvirus 1. In words: Antiviral activity against MCMV infected in SCID mouse assessed as log10 reduction in viral titer in liver at 10 mg/kg, po relative to control. Format: functional.
Assay [22] relates to Murid betaherpesvirus 1. Kind of assay: Antiviral activity against MCMV infected in SCID mouse assessed as log10 reduction in viral titer in lung at 10 mg/kg, po relative to control. The format is functional.
In assay [23] the test system is Murid betaherpesvirus 1. In words: Antiviral activity against MCMV infected in SCID mouse assessed as log10 reduction in viral titer in spleen at 10 mg/kg, po relative to control. Format: functional.
Assay [24] relates to Murid betaherpesvirus 1. Kind of assay: Antiviral activity against MCMV infected in SCID mouse assessed as log10 reduction in viral titer in kidney at 10 mg/kg, po relative to control. The format is functional.

In the case of `Nc1nc2c(ncn2COC(CO)CO)c(=O)[nH]1` [GANCICLOVIR], the Activity in the assay with Murid betaherpesvirus 1 [1] is given as 7%; with Murid betaherpesvirus 1 [2] it was 20%; in the assay with Murid betaherpesvirus 1 [3] it was 87%; in the assay on Murid betaherpesvirus 1 [4] it was 20%; in the assay with Murid betaherpesvirus 1 [5] it was 53%; in the assay on Murid betaherpesvirus 1 [6], 93%. The Activity in the assay on Murid betaherpesvirus 1 [7] is 6 days; in the assay with Murid betaherpesvirus 1 [8] it was 6.3 days; in the assay on Murid betaherpesvirus 1 [9], 6.8 days; in the assay on Murid betaherpesvirus 1 [10], 5.7 days; with Murid betaherpesvirus 1 [11], 7.3 days; with Murid betaherpesvirus 1 [12], 6.4 days.
As to `Nc1ccn(C[C@@H](CO)OCP(=O)(O)O)c(=O)n1.O.O` [CIDOFOVIR], the Activity in the assay with Human betaherpesvirus 5 [13] was 2.47; in the assay with Human betaherpesvirus 5 [14], 2.83; with Human betaherpesvirus 5 [15], 2.08; in the assay on Human betaherpesvirus 5 [16], 1.59; in the assay with Human betaherpesvirus 5 [17], 82%; with Human betaherpesvirus 5 [18], 100%. Moreover, the Activity with Human betaherpesvirus 5 [19] is recorded as 50%; in the assay with Human betaherpesvirus 5 [20] it was 0%.
In the case of `Nc1nc2c(ncn2/C=C2/CC2(CO)CO)c(=O)[nH]1` [FILOCICLOVIR], the FC in the assay on Murid betaherpesvirus 1 [21], with Murid betaherpesvirus 1 [22], in the assay with Murid betaherpesvirus 1 [23] and with Murid betaherpesvirus 1 [24] was 2 each time.
